Reference: ChEMBL document CHEMBL1287651, “Synthesis and in vitro antibacterial activity of fluoroquinolone derivatives containing 3-(N'-alkoxycarbamimidoyl)-4-(alkoxyimino) pyrrolidines” (2010)
Converted amounts (≈) assume the structure as drawn.

Experiments:
Assay type in all cases: functional
[1] = test system: Staphylococcus aureus; assay: Antibacterial activity against Staphylococcus aureus ATCC […] after 18 to 24 hrs by twofold serial dilution method
Method in brief: (§1)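 MIC determined by the standard twofold serial dilution method on agar media, screening against Gram-positive and Gram-negative strains. Levofloxacin and gemifloxacin were run alongside as reference drugs.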

[2] = test system: Staphylococcus aureus; assay: Antibacterial activity against methicillin-resistant Staphylococcus aureus 08-1 after 18 to 24 hrs by twofold serial dilution method
Method in brief: (§2)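 Standard twofold serial agar dilution method on agar media for MIC determination. Screened against representative Gram-positive and Gram-negative strains. Levofloxacin and GMFX served as control drugs.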

[3] = test system: Staphylococcus aureus; assay: Antibacterial activity against methicillin-sensitive Staphylococcus aureus 08-2 after 18 to 24 hrs by twofold serial dilution method; method in brief: as §2
[4] = test system: Staphylococcus epidermidis; assay: Antibacterial activity against methicillin-resistant Staphylococcus epidermidis 09-2 after 18 to 24 hrs by twofold serial dilution method; method in brief: as §2
[5] = test system: Staphylococcus epidermidis; assay: Antibacterial activity against methicillin-resistant Staphylococcus epidermidis 09-3 after 18 to 24 hrs by twofold serial dilution method; method in brief: as §2
[6] = test system: Staphylococcus epidermidis; assay: Antibacterial activity against methicillin-resistant Staphylococcus epidermidis 09-4 after 18 to 24 hrs by twofold serial dilution method; method in brief: as §2
[7] = test system: Staphylococcus epidermidis; assay: Antibacterial activity against methicillin-sensitive Staphylococcus epidermidis 09-3 after 18 to 24 hrs by twofold serial dilution method; method in brief: as §2
[8] = test system: Staphylococcus epidermidis; assay: Antibacterial activity against methicillin-sensitive Staphylococcus epidermidis 09-6 after 18 to 24 hrs by twofold serial dilution method; method in brief: as §2
[9] = test system: Streptococcus pneumoniae; assay: Antibacterial activity against Streptococcus pneumoniae 08-2 after 18 to 24 hrs by twofold serial dilution method; method in brief: as §1
[10] = test system: Streptococcus pneumoniae; assay: Antibacterial activity against Streptococcus pneumoniae 08-4 after 18 to 24 hrs by twofold serial dilution method; method in brief: as §1
[11] = test system: Enterococcus faecium; assay: Antibacterial activity against Enterococcus faecium 08-2 after 18 to 24 hrs by twofold serial dilution method; method in brief: as §1
[12] = test system: Enterococcus faecium; assay: Antibacterial activity against Enterococcus faecium 08-7 after 18 to 24 hrs by twofold serial dilution method; method in brief: as §1
[13] = test system: Enterococcus faecalis; assay: Antibacterial activity against Enterococcus faecalis 08-10 after 18 to 24 hrs by twofold serial dilution method; method in brief: as §1
[14] = test system: Enterococcus faecalis; assay: Antibacterial activity against Enterococcus faecalis 08-12 after 18 to 24 hrs by twofold serial dilution method; method in brief: as §1
[15] = test system: Escherichia coli; assay: Antibacterial activity against Escherichia coli ATCC 25922 after 18 to 24 hrs by twofold serial dilution method; method in brief: as §1
[16] = test system: Escherichia coli; assay: Antibacterial activity against Escherichia coli 08-21 after 18 to 24 hrs by twofold serial dilution method; method in brief: as §1
[17] = test system: Escherichia coli; assay: Antibacterial activity against Escherichia coli 08-22 after 18 to 24 hrs by twofold serial dilution method; method in brief: as §1
[18] = test system: Klebsiella pneumoniae; assay: Antibacterial activity against Klebsiella pneumoniae 09-21 after 18 to 24 hrs by twofold serial dilution method; method in brief: as §1
[19] = test system: Klebsiella pneumoniae; assay: Antibacterial activity against Klebsiella pneumoniae 09-22 after 18 to 24 hrs by twofold serial dilution method; method in brief: as §1
[20] = test system: Klebsiella pneumoniae; assay: Antibacterial activity against Klebsiella pneumoniae 09-23 after 18 to 24 hrs by twofold serial dilution method; method in brief: as §1
[21] = test system: Pseudomonas aeruginosa; assay: Antibacterial activity against Pseudomonas aeruginosa ATCC 27853 after 18 to 24 hrs by twofold serial dilution method; method in brief: as §1
[22] = test system: Pseudomonas aeruginosa; assay: Antibacterial activity against Pseudomonas aeruginosa 09-32 after 18 to 24 hrs by twofold serial dilution method; method in brief: as §1
[23] = test system: Pseudomonas aeruginosa; assay: Antibacterial activity against Pseudomonas aeruginosa 09-33 after 18 to 24 hrs by twofold serial dilution method; method in brief: as §1
[24] = test system: Pseudomonas aeruginosa; assay: Antibacterial activity against Pseudomonas aeruginosa 09-34 after 18 to 24 hrs by twofold serial dilution method; method in brief: as §1
[25] = test system: Pseudomonas aeruginosa; assay: Antibacterial activity against Pseudomonas aeruginosa 09-35 after 18 to 24 hrs by twofold serial dilution method; method in brief: as §1
[26] = test system: Enterococcus faecium; assay: Ratio of compound MIC to levofloxacin MIC for Enterococcus faecium 08-7
[27] = test system: Klebsiella pneumoniae; assay: Ratio of compound MIC to levofloxacin MIC for Klebsiella pneumoniae 09-22
[28] = test system: Enterococcus faecium; assay: Ratio of compound MIC to gemifloxacin MIC for Enterococcus faecium 08-7
[29] = test system: Klebsiella pneumoniae; assay: Ratio of compound MIC to gemifloxacin MIC for Klebsiella pneumoniae 09-22
[30] = test system: Streptococcus pneumoniae; assay: Ratio of compound MIC to levofloxacin MIC for Streptococcus pneumoniae

SMILES	MIC [1]	MIC [2]	MIC [3]	MIC [4]	MIC [5]	MIC [6]	MIC [7]	MIC [8]	MIC [9]	MIC [10]	MIC [11]	MIC [12]	MIC [13]	MIC [14]	MIC [15]	MIC [16]	MIC [17]	MIC [18]	MIC [19]	MIC [20]	also measured
CCO/N=C1\CN(c2c(F)cc3c(=O)c(C(=O)O)cn(CCF)c3c2F)CC1/C(N)=N\OCC (stereo unspecified)	2 mg/L (≈ 4.14 µM)	4 mg/L (≈ 8.27 µM)	> 128 mg/L	4 mg/L (≈ 8.27 µM)	4 mg/L (≈ 8.27 µM)	4 mg/L (≈ 8.27 µM)	4 mg/L (≈ 8.27 µM)	8 mg/L (≈ 16.5 µM)	8 mg/L (≈ 16.5 µM)	8 mg/L (≈ 16.5 µM)	> 128 mg/L	> 128 mg/L	> 128 mg/L	> 128 mg/L	128 mg/L (≈ 265 µM)	> 128 mg/L	> 128 mg/L	> 128 mg/L	> 128 mg/L	> 128 mg/L	MIC [21]: 128 mg/L (≈ 265 µM); MIC [22]: > 128 mg/L; MIC [23]: > 128 mg/L; MIC [24]: > 128 mg/L; MIC [25]: > 128 mg/L
CCO/N=C(/N)C1CN(c2c(F)cc3c(=O)c(C(=O)O)cn4c3c2OC[C@@H]4C)C/C1=N\OC (stereo partly specified)	0.125 mg/L (≈ 0.271 µM)	0.06 mg/L (≈ 0.13 µM)	0.125 mg/L (≈ 0.271 µM)	0.06 mg/L (≈ 0.13 µM)	0.06 mg/L (≈ 0.13 µM)	0.06 mg/L (≈ 0.13 µM)	0.06 mg/L (≈ 0.13 µM)	0.06 mg/L (≈ 0.13 µM)	8 mg/L (≈ 17.3 µM)	8 mg/L (≈ 17.3 µM)	> 128 mg/L	0.06 mg/L (≈ 0.13 µM)	128 mg/L (≈ 277 µM)	> 128 mg/L	128 mg/L (≈ 277 µM)	> 128 mg/L	> 128 mg/L	> 128 mg/L	0.5 mg/L (≈ 1.08 µM)	> 128 mg/L	MIC [21]: 16 mg/L (≈ 34.7 µM); MIC [22]: 16 mg/L (≈ 34.7 µM); MIC [23]: > 128 mg/L; MIC [24]: > 128 mg/L; MIC [25]: 16 mg/L (≈ 34.7 µM); Ratio [26]: 32; Ratio [27]: 16; Ratio [28]: 32; Ratio [29]: 16
CCO/N=C1\CN(c2c(F)cc3c(=O)c(C(=O)O)cn(CC)c3c2F)CC1/C(N)=N\OC (stereo unspecified)	1 mg/L (≈ 2.22 µM)	0.25 mg/L (≈ 0.554 µM)	8 mg/L (≈ 17.7 µM)	8 mg/L (≈ 17.7 µM)	0.25 mg/L (≈ 0.554 µM)	0.125 mg/L (≈ 0.277 µM)	0.125 mg/L (≈ 0.277 µM)	0.25 mg/L (≈ 0.554 µM)	0.25 mg/L (≈ 0.554 µM)	0.25 mg/L (≈ 0.554 µM)	> 128 mg/L	> 128 mg/L	> 128 mg/L	> 128 mg/L	> 128 mg/L	> 128 mg/L	> 128 mg/L	> 128 mg/L	8 mg/L (≈ 17.7 µM)	> 128 mg/L	MIC [21]: 128 mg/L (≈ 284 µM); MIC [22]: > 128 mg/L; MIC [23]: > 128 mg/L; MIC [24]: > 128 mg/L; MIC [25]: > 128 mg/L; Ratio [30]: 8
CCO/N=C1\CN(c2nc3c(cc2F)c(=O)c(C(=O)O)cn3C2CC2)CC1/C(N)=N\O (stereo unspecified)	0.25 mg/L (≈ 0.578 µM)	0.25 mg/L (≈ 0.578 µM)	0.25 mg/L (≈ 0.578 µM)	0.25 mg/L (≈ 0.578 µM)	0.25 mg/L (≈ 0.578 µM)	0.25 mg/L (≈ 0.578 µM)	0.25 mg/L (≈ 0.578 µM)	0.25 mg/L (≈ 0.578 µM)	0.25 mg/L (≈ 0.578 µM)	0.25 mg/L (≈ 0.578 µM)	> 128 mg/L	> 128 mg/L	> 128 mg/L	0.25 mg/L (≈ 0.578 µM)	> 128 mg/L	> 128 mg/L	> 128 mg/L	> 128 mg/L	> 128 mg/L	> 128 mg/L	MIC [21]: > 128 mg/L; MIC [22]: > 128 mg/L; MIC [23]: > 128 mg/L; MIC [24]: > 128 mg/L; MIC [25]: > 128 mg/L; Ratio [30]: 8
CO/N=C1\CN(c2nc3c(cc2F)c(=O)c(C(=O)O)cn3C2CC2)CC1CN (stereo unspecified) [GEMIFLOXACIN]	0.125 mg/L (≈ 0.321 µM)	0.25 mg/L (≈ 0.642 µM)	0.125 mg/L (≈ 0.321 µM)	0.125 mg/L (≈ 0.321 µM)	0.06 mg/L (≈ 0.154 µM)	0.06 mg/L (≈ 0.154 µM)	0.125 mg/L (≈ 0.321 µM)	0.25 mg/L (≈ 0.642 µM)	8 mg/L (≈ 20.5 µM)	0.25 mg/L (≈ 0.642 µM)	16 mg/L (≈ 41.1 µM)	2 mg/L (≈ 5.14 µM)	16 mg/L (≈ 41.1 µM)	16 mg/L (≈ 41.1 µM)	4 mg/L (≈ 10.3 µM)	16 mg/L (≈ 41.1 µM)	2 mg/L (≈ 5.14 µM)	16 mg/L (≈ 41.1 µM)	8 mg/L (≈ 20.5 µM)	8 mg/L (≈ 20.5 µM)	MIC [21]: 2 mg/L (≈ 5.14 µM); MIC [22]: 0.5 mg/L (≈ 1.28 µM); MIC [23]: 2 mg/L (≈ 5.14 µM); MIC [24]: 0.5 mg/L (≈ 1.28 µM); MIC [25]: 0.5 mg/L (≈ 1.28 µM)
